Screening data (PubChem)
CHOP inhibitor = blocks CHOP induction under ER stress. CHO-K1 CHOP-promoter luciferase, tunicamycin-induced, 15-18 h. inhibition, % at 10 µM. actives 3.8% (n = 220,000);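 active = compounds that reduced the stress-induced luciferase reporter signal by more than about 70% of percent inhibition, limit read from the data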;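 also: 0% = tunicamycin plus vehicle and 100% = wells without tunicamycin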
Lmaj promast = inhibitors of Leishmania major promastigote growth; Leishmania major promastigotes, resazurin fluorescence viability; inhibition, % at 10 µM; actives 9% (n = 200,000); AID 1063; in the data active = inhibition above about 50%;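 also: promastigotes grown with compound for 44 hours at 28 °C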
MT stabilizer = microtubule stabilization, imaging screen; % tubulin-high responders, % at 10 µM; HeLa tubulin immunostaining HCS, 24 h; share of cells brighter than vehicle mean+2SD; AID 2205; actives 0.83% (n = 200,000);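 active = plate Z-score above 3 for both tubulin-high and condensed-nucleus cell shares, with cell loss under 80%, at 10 µM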;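 also: anti alpha tubulin signal scored within the nucleus-defined area of each cell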
b-catenin transl = alters nuclear translocation of beta-catenin in HeLa cells; immunofluorescence imaging; nuclear translocation activity, % at 5 µM; actives 0.3% (n = 190,000); AID 1665;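 active = nuclear translocation activity above 50% at 5 µM, with a well cell count of 50 or more; inconclusive = wells under 50 cells across six images, flagged as toxic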;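 also: per-cell ratio of nuclear to cytoplasmic median beta-catenin stain intensity; plate controls were DMSO negative control for no effect and GSK-3 inhibitor IX positive control for full effect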
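Test system: human HeLa cells, endogenous beta-catenin. Times: 24 h compound exposure, 37°C. Measured by: beta-catenin immunofluorescence imaging with DAPI.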
Dynein cargo inh = dynein cargo transport inhibition; 3617.4 mouse cells, GR-EGFP nuclear translocation imaging; test concentration mostly 20 µM; stimulated with dexamethasone, 1 µM; stronger effect = lower value; z-score, hits read low; actives 0.47% (n = 220,000); AID 1381;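 active = plate z-score of nuclear minus cytoplasmic receptor signal below a set negative limit, without overly bright fluorescence or cell loss, cut at about -3.5 in these data, passing the limit was not always enough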;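 also: z-score of nuclear minus cytoplasmic ring GR-EGFP intensity difference per well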
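Buffer or medium: tet-free medium with charcoal-stripped serum / Also added: dexamethasone agonist, 1.0 µM final, for 30 min / Timing: induction 48 h, compound 1 h, agonist 30 min / Measured by: high-content fluorescence imaging after fixation / Read-out: nuclear-to-cytoplasmic GR-EGFP distribution per well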
Autophagy mod = modulators of autophagy | MEF GFP-LC3 puncta imaging; test concentration mostly 10 µM | calls only at 10 µM (by protocol) | actives 0.98% (n = 190,000);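 active = percentage of spot-positive cells more than 3 SD above its plate mean, without a fluorescence outlier flag or 80% toxicity; inconclusive = no clear call, values can overlap the other calls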;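 also: spot-positive cell cutoff set from DMSO-treated cells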
Lmaj promast 1uM = inhibitors of Leishmania major promastigote growth, repeat at 1 uM; shares compounds with Lmaj promast; inhibition, % at 1 µM; actives 13% (n = 1,100); AID 1258; L. major promastigote growth, resazurin fluorescence, 48 h;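 active = inhibition above about 50% in both repeat tests, limit read from the data; inconclusive = one repeat under the set limit, the other over it; inactive = both repeats under the set limit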
Dynein inh conf = dynein cargo transport inhibition, confirmation. AID 463116. actives 69% (n = 1,000). 3617.4 GR-EGFP nuclear translocation imaging, dexamethasone-induced. shares compounds with Dynein cargo inh. calls only at 20 µM;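 active = inhibition of receptor movement into the nucleus at or above a set limit in both runs, with normal cell brightness and cell count; inconclusive = limit reached in only one run, brightness and count normal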;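 also: dexamethasone at 1 µM final in well for 30 min; nuclear minus cytoplasmic GR-EGFP mean intensity difference in channel 2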
CHOP confirm = confirmation of CHOP induction inhibitors; actives 45% (n = 2,100); inhibition, % at 10 µM; CHO-CHOP promoter luciferase reporter, tunicamycin-induced, luminescence; shares compounds with CHOP inhibitor;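 active = mean of three repeat readings of reporter signal inhibition above a set limit, cut at about 70% in these data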;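 also: 0% = tunicamycin plus vehicle and 100% = wells lacking tunicamycin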
Starred values were filed as active, the others as inactive; i = inactive; ? = inconclusive; / = no result shown; + = active, no number. Most compounds without a hit are left out; they make up all but 12% or so of the library.

SMILES	CHOP inhibitor	Lmaj promast	MT stabilizer	b-catenin transl	Dynein cargo inh	Autophagy mod	Lmaj promast 1uM	CHOP confirm	others
COc1ccc(-c2cc(-c3ccccc3O)[nH]n2)cc1OC	-38	40	4	-4	2.5	i	/	/
Oc1ccc(/C=N/Nc2cc(N3CCOCC3)nc(N3CCOCC3)n2)cc1	/	-10	2	/	0.67	i	/	/
COc1cccc(C(=O)CN(C(=O)c2ccc(Cl)c(Cl)c2)N2C(=O)C3CCCCC3C2=O)c1 (stereo unspecified)	47	-10	2	/	-0.054	i	/	/
O=C(Nc1cc(F)cc(F)c1)c1ccc(NCCc2ccccc2)c([N+](=O)[O-])c1	5	-7	2	2	-1.7	i	/	/
O=[N+]([O-])c1ccccc1C1Nc2cccc3cccc(c23)N1	106*	97*	2	0	-3.4	i	-9	12
CCN1/C(=C/C=C/c2oc3ccc4ccccc4c3[n+]2CC)Oc2ccc3ccccc3c21	70*	100*	80*	/	-7.1*	?	101*	/	Dynein inh conf=+
O=C1N/C(=C/c2ccc(N3CCOCC3)o2)C(=O)N1c1cccc(Cl)c1	34	2	3	0	-4.1	i	/	/	Dynein inh conf=i
CC(C)(C)C1CCc2sc(-c3nnc(CCl)o3)cc2C1 (stereo unspecified)	-15	91*	2	1	-4.2*	i	-2	/	Dynein inh conf=+
FC(F)(F)c1nnc(-c2ccccc2)nc1Sc1ccccc1	109*	52*	1	/	0.18	i	39	-155
S=c1sc2c(Cl)ncnc2n1-c1ccccc1	-24	87*	2	/	-4*	i	30	/	Dynein inh conf=+
CCCCc1cc(O)c(CCCC)c(O)c1	6	99*	4	-2	-3.9*	i	32	/	Dynein inh conf=+
COC(=O)c1ccc(Cl)c(NC(=O)c2ccc(-c3ccccc3)cc2)c1	52	-9	3	-2	0.16	i	/	/
O=P(CCCCCCCCCP(=O)(c1ccccc1)c1ccccc1)(c1ccccc1)c1ccccc1	100*	93*	5	1	-0.53	i	-5	50
O=C1CC(c2ccc(F)cc2)CC2=C1C=Nc1ccccc1N2 (stereo unspecified)	6	42	2	0	-1.4	i	/	/
O=C1c2cc([N+](=O)[O-])cc3cc([N+](=O)[O-])cc(c23)C(=O)N1c1ccccn1	-34	90*	4	3	-3.5*	i	28	/	Dynein inh conf=i
O=C(O)Cn1ncn(-c2ccc(OC(F)(F)F)cc2)c1=O	-21	-4	4	-1	-0.48	i	/	/
Cc1ccc(C(=O)/C=C\NCc2ccccc2)cc1	58	-7	4	/	-0.98	i	/	/
Cc1ccc(-n2nnnc2C(Cl)c2nnnn2-c2ccc(C)cc2)cc1	91*	99*	6	-3	-4.2*	i	32	/	Dynein inh conf=+
Cc1ccc2c(c1)c(=O)c1c3n2CCN(C(=O)CCl)C3CC1 (stereo unspecified)	/	100*	3	/	-2.3	i	57*	19
ClCc1nnc(-c2cc3c(s2)CCCC3)o1	4	98*	1	0	-4.5*	i	7	/	Dynein inh conf=?
CN(C)c1nc2n(c(=S)n1)CCS2	40	-9	3	0	-0.75	i	/	/
CCOC(=O)C1=C(c2ccccc2)O/C(=C(/C#N)C(F)(F)F)S1	97*	74*	9	41	0.62	+	9	113*
Cc1ccc(-c2nc3cc(NC(=O)C(C)C)ccc3o2)cc1	33	4	1	-1	-0.12	i	/	/
O=C(CSC1=Nc2ccccc2C2CC=NN12)Nc1ccc2c(c1)OCO2 (stereo unspecified)	-73	55*	4	1	-3.7*	i	/	/	Dynein inh conf=+
Cc1ccc(C(=O)C(OC(=O)c2cnccn2)c2ccccc2)cc1 (stereo unspecified)	-1	-7	2	-1	-1.1	i	/	/
SMILES	CHOP inhibitor	Lmaj promast	MT stabilizer	b-catenin transl	Dynein cargo inh	Autophagy mod	Lmaj promast 1uM	CHOP confirm	others
Cc1cc(C)nc(/N=c2/ssnc2Cl)c1	96*	99*	4	-5	-1.6	i	94*	19
Cc1cc(C)c(C(CC(=O)c2cccs2)C(C#N)C#N)c(C)c1 (stereo unspecified)	103*	92*	3	2	-3.2	i	-9	58
COc1nc(C)nc2c1ccc1ccccc12	9	-8	2	-2	0.13	i	/	/
CC(CN1CCCC1)C(=O)NN (stereo unspecified)	-5	-5	2	-1	-0.41	i	/	/
Fc1cccc(-c2nnn3c2nc(Cl)c2ccccc23)c1	103*	98*	4	-2	0.21	i	81*	127*
CCCCCCCCCCCCCCCC[n+]1cccc(C(=O)N(CC)CC)c1	108*	100*	27	5	-5.1*	i	79*	115*
CCCCCCCCCCCCCCCC[n+]1ccc(/C=N/O)cc1	103*	100*	16	?	0.077	i	101*	125*
Cc1ccc(/C=N/NC(=O)c2ccoc2C)o1	20	-6	2	-5	-0.19	i	/	/
Cc1ccc(NCC(=O)N/N=C\C(Br)=C\c2ccccc2)cc1	110*	68*	1	/	0.36	i	2	10
CS(=O)(=O)c1ccc(S(=O)CC(=O)OCc2ccccc2)c([N+](=O)[O-])c1 (stereo unspecified)	107*	57*	4	2	-5.6	i	40	128*	Dynein inh conf=+
CC(C)Cn1c(N)c(C(=O)COC(=O)c2cc(C(F)(F)F)nc3ccccc23)c(=O)n(C)c1=O	34	17	5	/	0.54	i	/	/
CC1=CC(C)(C)Nc2ccc(OC(=O)c3ccco3)cc21	/	101*	9	-5	-1.3	i	2	-233
O=C1CC(c2ccc(O)cc2)Oc2cc(O)cc(O)c21 (stereo unspecified)	14	-5	4	0	-0.63	i	/	/
O=C(O)c1ccc(NC(=S)NC2CCCCC2)cc1	7	10	2	-1	0.23	i	/	/
CC(=O)Nc1sc(/C(C#N)=C\c2cccc(Cl)c2)nc1-c1ccc(C)cc1	21	5	6	1	-5.9	?	/	/	Dynein inh conf=i
O=C1C(Cl)=C(N2CCCCC2)C(=O)C(Cl)=C1c1cnc(N2CCCCC2)s1	/	59*	3	-1	-4.9*	i	2	95*	Dynein inh conf=+
